According to ChEMBL document CHEMBL2057170, “Synthesis and binding properties of new selective ligands for the nucleobase opposite the AP site” (Bioorg Med Chem, 2012):

Assays:
Type in all cases: nucleic-acid assay
Nucleic Acid [1] = assay: Binding affinity to DNA 5'-d GCG TAC AP CAT GCG-3' 3'-d CGC ATG C GTA CGC-5' assessed as equilibrium association constant by SPR analysis in presence of 50 mM NaCl
In short: (§1)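 SPR on BIACORE3000. Hairpin duplexes carrying the AP site (THF) opposite X were 5'-biotin-labelled and immobilized in HBS-N (pH 7.4, 150 mM NaCl). Binding was run in 10 mM HEPES-NaOH pH 7.0 with 50 mM NaCl at 25 °C. Ligand 0.05–2.00 µM was injected at 20 µl/min for 300 s, then 120 s dissociation. Ka came from steady-state affinity analysis with a one-site fit.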

Nucleic Acid [2] = assay: Binding affinity to DNA 5'-d GCG TAC AP CAT GCG-3' 3'-d CGC ATG A GTA CGC-5' assessed as equilibrium association constant by SPR analysis in presence of 50 mM NaCl; in short: as §1
Nucleic Acid [3] = assay: Binding affinity to DNA 5'-d GCG TAC AP CAT GCG-3' 3'-d CGC ATG A GTA CGC-5' assessed as melting temperature pretreated for 5 mins in presence of 50 mM NaCl
In short: (§2)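 UV thermal denaturation at 260 nm used 4 µM duplex (AP = THF) with or without 20 µM ligand in 10 mM HEPES-NaOH pH 7.0, 50 mM NaCl. Samples were preheated 5 min at 80 °C, then slowly cooled. Melts ran 20–80 °C at 1 °C/min. Tm came from non-linear fitting; ΔTm = Tm(+) − Tm(−).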

Nucleic Acid [4] = assay: Binding affinity to DNA 5'-d GCG TAC AP CAT GCG-3' 3'-d CGC ATG T GTA CGC-5' assessed as melting temperature pretreated for 5 mins in presence of 50 mM NaCl; in short: as §2
Nucleic Acid [5] = assay: Binding affinity to DNA 5'-d GCG TAC AP CAT GCG-3' 3'-d CGC ATG C GTA CGC-5' assessed as melting temperature pretreated for 5 mins in presence of 50 mM NaCl; in short: as §2
Nucleic Acid [6] = assay: Binding affinity to DNA 5'-d GCG TAC AP CAT GCG-3' 3'-d CGC ATG T GTA CGC-5' assessed as equilibrium association constant by SPR analysis in presence of 50 mM NaCl; in short: as §1
Nucleic Acid [7] = assay: Binding affinity to DNA 5'-d GCG TAC AP CAT GCG-3' 3'-d CGC ATG G GTA CGC-5' assessed as equilibrium association constant by SPR analysis in presence of 50 mM NaCl; in short: as §1
Nucleic Acid [8] = assay: Binding affinity to DNA 5'-d GCG TAC AP CAT GCG-3' 3'-d CGC ATG G GTA CGC-5' assessed as melting temperature pretreated for 5 mins in presence of 50 mM NaCl; in short: as §2
Nucleic Acid [9] = assay: Binding affinity to DNA 5'-d GCG TAC AP CAT GCG-3' 3'-d CGC ATG A GTA CGC-5' assessed as melting temperature pretreated for 5 mins in presence of 100 mM NaCl
In short: (§3)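 UV thermal denaturation at 260 nm used 4 µM duplex (AP = THF) with or without 20 µM ligand in 10 mM HEPES-NaOH pH 7.0, 100 mM NaCl. Samples were preheated 5 min at 80 °C, then slowly cooled. Melts ran 20–80 °C at 1 °C/min. Tm came from non-linear fitting; ΔTm = Tm(+) − Tm(−).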

Nucleic Acid [10] = assay: Binding affinity to DNA 5'-d GCG TAC AP CAT GCG-3' 3'-d CGC ATG C GTA CGC-5' assessed as melting temperature pretreated for 5 mins in presence of 100 mM NaCl; in short: as §3
Nucleic Acid [11] = assay: Binding affinity to DNA 5'-d GCG TAC AP CAT GCG-3' 3'-d CGC ATG G GTA CGC-5' assessed as melting temperature pretreated for 5 mins in presence of 100 mM NaCl; in short: as §3
Nucleic Acid [12] = assay: Binding affinity to DNA 5'-d GCG TAC AP CAT GCG-3' 3'-d CGC ATG T GTA CGC-5' assessed as melting temperature pretreated for 5 mins in presence of 100 mM NaCl; in short: as §3

## NCCCNCCCNCCCn1ccc(=O)[nH]c1=O
Nucleic Acid [1]
  Ka: 0.022 ×10⁶ /M
Nucleic Acid [2]
  Ka: 0.045 ×10⁶ /M
Nucleic Acid [3]
  Tm: 39.1 °C
Nucleic Acid [4]
  Tm: 33.9 °C
Nucleic Acid [5]
  Tm: 32.1 °C
Nucleic Acid [6]
  Ka: 0.027 ×10⁶ /M
Nucleic Acid [7]
  Ka: 0.001 ×10⁶ /M
Nucleic Acid [8]
  Tm: 36.4 °C

## NCCCNCCCNCCCn1cnc2c(=O)[nH]c(N)nc21
Nucleic Acid [9]
  Tm: 40.4 °C
Nucleic Acid [1]
  Ka: 6.3 ×10⁶ /M
Nucleic Acid [2]
  Ka: 0.016 ×10⁶ /M
Nucleic Acid [10]
  Tm: 40.8 °C
Nucleic Acid [11]
  Tm: 40.9 °C
Nucleic Acid [12]
  Tm: 38.1 °C
Nucleic Acid [6]
  Ka: 0.08 ×10⁶ /M
Nucleic Acid [7]
  Ka: 0.047 ×10⁶ /M

## NCCCNCCCNCCCn1ccc(N)nc1=O
Nucleic Acid [1]
  Ka: 0.002 ×10⁶ /M
Nucleic Acid [2]
  Ka: 0.002 ×10⁶ /M
Nucleic Acid [3]
  Tm: 35.2 °C
Nucleic Acid [4]
  Tm: 32.4 °C
Nucleic Acid [5]
  Tm: 32.6 °C
Nucleic Acid [6]
  Ka: 0.001 ×10⁶ /M
Nucleic Acid [7]
  Ka: 0.039 ×10⁶ /M
Nucleic Acid [8]
  Tm: 40.5 °C

## NCCCNCCCNCCCn1cnc2c(N)ncnc21
Nucleic Acid [9]
  Tm: 40.4 °C
Nucleic Acid [1]
  Ka: 0.01 ×10⁶ /M
Nucleic Acid [2]
  Ka: 0.057 ×10⁶ /M
Nucleic Acid [10]
  Tm: 34.6 °C
Nucleic Acid [11]
  Tm: 40.8 °C
Nucleic Acid [12]
  Tm: 43.7 °C
Nucleic Acid [6]
  Ka: 3.9 ×10⁶ /M
Nucleic Acid [7]
  Ka: 0.087 ×10⁶ /M

## Cc1cn(CCCNCCCNCCCN)c(=O)[nH]c1=O
Nucleic Acid [1]
  Ka: 0.063 ×10⁶ /M
Nucleic Acid [2]
  Ka: 0.222 ×10⁶ /M
Nucleic Acid [3]
  Tm: 39.2 °C
Nucleic Acid [4]
  Tm: 35.5 °C
Nucleic Acid [5]
  Tm: 33.8 °C
Nucleic Acid [6]
  Ka: 0.053 ×10⁶ /M
Nucleic Acid [7]
  Ka: 0.043 ×10⁶ /M
Nucleic Acid [8]
  Tm: 37.8 °C

## NCCCNCCCN
Nucleic Acid [6]
  Ka: < 0.001 ×10⁶ /M
